ChEMBL document CHEMBL1122187, “Synthesis and antiviral activity of certain carbamoylpyrrolopyrimidine and pyrazolopyrimidine nucleosides” (1982)

How the values were obtained:
Type in all cases: functional, Chlorocebus sabaeus
Vero [1] = assay: Percentage plaque reduction was determined against venezuelan equine encephalitis (VEE) virus in african green monkey kidney (vero,V) at a conc of 100-250 ug/mL. Toxic level(320 ug/mL)
Vero [2] = assay: Percentage plaque reduction was determined against Sandfly fever (SF) virus in african green monkey kidney (vero,V) at a conc of 250-500 ug/mL. Toxic level(320 ug/mL)
Vero [3] = assay: Percentage plaque reduction was determined against Sandfly fever (SF) virus in african green monkey kidney (vero,V) at a conc of 25-100 ug/mL. Toxic level(320 ug/mL)
Vero [4] = assay: In vitro antiviral activity against herpes simplex type 1 (HSV-1) virus was determined in african green monkey kidney (vero,V) expressed as virus rating. Toxic level(320 ug/mL)
Procedure, shortened: (§1)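 Cell monolayers (18 h) infected with 320 TCID50 of virus. Compound was added within 15–30 min at half-log dilutions from 1000 to 1 μg/mL. After 72 h at 37 °C in 5% CO2, CPE was scored 0–4 by microscopy. VR = sum of (virus control − treated) scores, halved at partially toxic levels, divided by 10 × test cups per drug level.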

Vero [5] = assay: In vitro antiviral activity against parainfluenza type 3(para 3) virus was determined in african green monkey kidney (vero,V) expressed as virus rating. Toxic level(320 ug/mL); procedure, shortened: as §1
Vero [6] = assay: Percentage plaque reduction was determined against Sandfly fever (SF) virus in african green monkey kidney (vero,V) at a conc of <25 ug/mL. Toxic level(320 ug/mL)
Procedure, shortened: (§2)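 Infected Vero 24-well monolayers: virus adsorbed 1 h at 37 °C, then overlaid with agar holding dilutions of compound and incubated again at 37 °C with CO₂. Plaques were stained with crystal violet and counted. Inhibition was scored as % plaque reduction bands (10-30%, 31-60%, 61-90%), each tied to a drug concentration range.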

Vero [7] = assay: Percentage plaque reduction was determined against rift valley fever(RVF) virus in african green monkey kidney (vero,V) at a conc of 250-500 ug/mL. Toxic level(320 ug/mL); 10-30
Vero [8] = assay: Percentage plaque reduction was determined against venezuelan equine encephalitis (VEE) virus in african green monkey kidney (vero,V) at a conc of 250-500 ug/mL. Toxic level(320 ug/mL)
Vero [9] = assay: Percentage plaque reduction was determined against yellow fever (YF) virus in african green monkey kidney (vero,V).Toxic level(320 ug/mL); 10-30
Vero [10] = assay: Percentage plaque reduction was determined against Sandfly fever (SF) virus in african green monkey kidney (vero,V) at a conc of 100-250 ug/mL. Toxic level(320 ug/mL)
Vero [11] = assay: Percentage plaque reduction was determined against venezuelan equine encephalitis (VEE) virus in african green monkey kidney (vero,V) at a conc of <25 ug/mL. Toxic level(320 ug/mL)
Vero [12] = assay: Percentage plaque reduction was determined against venezuelan equine encephalitis (VEE) virus in african green monkey kidney (vero,V) at a conc of 25-100 ug/mL. Toxic level(320 ug/mL)
Vero [13] = assay: In vitro antiviral activity against vaccinia(VV) virus was determined in african green monkey kidney (vero,V) expressed as virus rating. Toxic level(320 ug/mL); procedure, shortened: as §1
Vero [14] = assay: Percentage plaque reduction was determined against venezuelan equine encephalitis (VEE) virus in african green monkey kidney (vero,V) at a conc of 100-250 ug/mL. Toxic level(1000 ug/mL)
Vero [15] = assay: Percentage plaque reduction was determined against venezuelan equine encephalitis (VEE) virus in african green monkey kidney (vero,V) at a conc of 25-100 ug/mL. Toxic level(1000 ug/mL)
Vero [16] = assay: In vitro antiviral activity against parainfluenza type 3(para 3) virus was determined in african green monkey kidney (vero,V) expressed as virus rating. Toxic level(1000 ug/mL); procedure, shortened: as §1
Vero [17] = assay: Percentage plaque reduction was determined against venezuelan equine encephalitis (VEE) virus in african green monkey kidney (vero,V) at a conc of <25 ug/mL. Toxic level(1000 ug/mL)
Vero [18] = assay: Percentage plaque reduction was determined against rift valley fever(RVF) virus in african green monkey kidney (vero,V) at a conc of 250-500 ug/mL. Toxic level(1000 ug/mL); 10-30
Vero [19] = assay: Percentage plaque reduction was determined against yellow fever(YF) virus in african green monkey kidney (vero,V).Toxic level(1000 ug/mL); 61-90
Vero [20] = assay: Percentage plaque reduction was determined against pichinde(PICH) virus in african green monkey kidney (vero,V).Toxic level(1000 ug/mL); 10-30; procedure, shortened: as §2
Vero [21] = assay: Percentage plaque reduction was determined against venezuelan equine encephalitis (VEE) virus in african green monkey kidney (vero,V) at a conc of 250-500 ug/mL. Toxic level(1000 ug/mL)
Vero [22] = assay: In vitro antiviral activity against herpes simplex type 1 (HSV-1) virus was determined in african green monkey kidney (vero,V) expressed as virus rating. Toxic level(1000 ug/mL); procedure, shortened: as §1
Vero [23] = assay: Percentage plaque reduction was determined against Sandfly fever (SF) virus in african green monkey kidney (vero,V) at a conc of 25-100 ug/mL. Toxic level(1000 ug/mL); 61-90
Vero [24] = assay: In vitro antiviral activity against vaccinia(VV) virus was determined in african green monkey kidney (vero,V) expressed as virus rating. Toxic level(1000 ug/mL); procedure, shortened: as §1
Vero [25] = assay: In vitro antiviral activity against herpes simplex type 1 (HSV-1) virus was determined in african green monkey kidney (vero,V) expressed as virus rating. Toxic level(>1000 ug/mL); procedure, shortened: as §1
Vero [26] = assay: In vitro antiviral activity against vaccinia(VV) virus was determined in african green monkey kidney (vero,V) expressed as virus rating. Toxic level(>1000 ug/mL); procedure, shortened: as §1
Vero [27] = assay: In vitro antiviral activity against parainfluenza type 3(para 3) virus was determined in african green monkey kidney (vero,V) expressed as virus rating. Toxic level(>1000 ug/mL); procedure, shortened: as §1

Question: For CSc1ncnc2c1cnn2[C@@H]1O[C@H](COC(C)=O)[C@@H](OC(C)=O)[C@H]1OC(C)=O, which Plaque reduction (Vero [1]) is on record?
Answer: 0%

Question: What about the Plaque reduction (Vero [2]) of the same compound?
Answer: 0%

Question: What about the Plaque reduction (Vero [3]) of the same compound?
Answer: 0%

Question: What about the Virus rating (Vero [4]) of the same compound?
Answer: 0

Question: And the Virus rating (Vero [5])?
Answer: 0

Question: What about the Plaque reduction (Vero [6]) of the same compound?
Answer: 0%

Question: And the Plaque reduction (Vero [7])?
Answer: 10%

Question: What about the Plaque reduction (Vero [8]) of the same compound?
Answer: 0%

Question: And the Plaque reduction (Vero [9])?
Answer: 10%

Question: And the Plaque reduction (Vero [10])?
Answer: 0%

Question: What about the Plaque reduction (Vero [11]) of the same compound?
Answer: 0%

Question: And the Plaque reduction (Vero [12])?
Answer: 0%

Question: What about the Virus rating (Vero [13]) of the same compound?
Answer: 0.5

Question: What does the source list for OC[C@H]1O[C@@H](C2=NNC3C(=S)N=CN=C23)[C@H](O)[C@@H]1O (stereo partly specified)?
Answer: Plaque reduction (Vero [14]): 0%; Plaque reduction (Vero [15]): 0%; Virus rating (Vero [16]): 1.1; Plaque reduction (Vero [17]): 0%; Plaque reduction (Vero [18]): 10%; Plaque reduction (Vero [19]): 61%; Plaque reduction (Vero [20]): 10%; Plaque reduction (Vero [21]): 0%; Virus rating (Vero [22]): 0; Plaque reduction (Vero [23]): 61%; Virus rating (Vero [24]): 1

Question: Which results are given for OC[C@H]1O[C@@H](c2n[nH]c3c(Cl)ncnc23)[C@H](O)[C@@H]1O?
Answer: Virus rating (Vero [4]): 0; Virus rating (Vero [5]): 1.3; Virus rating (Vero [13]): 1

Question: Which Virus rating (Vero [4]) does the source give for CSc1ncnc2c1ncn2[C@@H]1O[C@H](CO)[C@@H](O)[C@H]1O here?
Answer: 1.7

Question: And the Virus rating (Vero [5])?
Answer: 2.2

Question: What about the Virus rating (Vero [13]) of the same compound?
Answer: 2

Question: OC[C@H]1O[C@@H](n2cnc3c(Cl)ncnc32)[C@H](O)[C@@H]1O was tested. Which Virus rating (Vero [16]) did it give?
Answer: 0.4

Question: What about the Virus rating (Vero [22]) of the same compound?
Answer: 0.4

Question: What about the Virus rating (Vero [24]) of the same compound?
Answer: 1.8

Question: Which Virus rating (Vero [25]) does the source give for OC[C@H]1O[C@@H](n2ccc3c(S)ncnc32)[C@H](O)[C@@H]1O here?
Answer: 0.2

Question: And the Virus rating (Vero [26])?
Answer: 0.5

Question: What about the Virus rating (Vero [27]) of the same compound?
Answer: 1.1
